Data set [1] has as its system MCF7. The experiment in a line: Antiproliferative activity against human MCF7 cells after 24 hrs by MTT assay. The class given is functional, cell-based. The settings on record: MCF7, 24 h. An outline of the steps: (§1)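 MCF-7 (ER+ve) and MDA-MB-231 (ER-ve) breast cancer cells were exposed to compound or vehicle. Viability was read by MTT and expressed as % cell death versus vehicle, with 4-hydroxytamoxifen as positive control. IC50 came from three independent experiments, each in triplicate.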

Data set [2] has as its system MDA-MB-231. Put plainly: Antiproliferative activity against human MDA-MB-231 cells after 24 hrs by MTT assay. It counts as functional, cell-based. The settings on record: MDA-MB-231, 24 h. In short, it runs like this:
as §1
For orientation: Tetrazolium assays rely on reduction of a dye to a coloured formazan, in cell work by metabolically active cells.

The subject of data set [3] is HEK293. The experiment in a line: Cytotoxicity against HEK293 cells after 24 hrs by MTT assay. The class given is cell-based. The settings on record: Homo sapiens, HEK293, 72 h; in the assay text read “after 72 hrs” for “after 24 hrs”.
Data set [4] concerns MCF7. The experiment in a line: Antiproliferative activity against human MCF7 cells after 72 hrs by MTT assay. The class given is functional, cell-based. As to conditions: MCF7, 72 h. An outline of the steps:
as §1

The nature of data set [5]: Safety index, ratio of IC50 for HEK293 cells to IC50 for human MCF7 cells. It counts as toxicity, cell-based. As to conditions: HEK293 cells versus MCF7 cells, read-out: Ratio IC50. An outline of the steps: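 Cell death was assessed by MTT assay after 72 h exposure. The ratio was calculated as the HEK-293 IC50 divided by the MCF-7 EC50.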
Data set [6] relates to MCF7. The experiment in a line: Antiproliferative activity against human MCF7 cells after 48 hrs by MTT assay. The class given is functional, cell-based. As to conditions: MCF7, 48 h. An outline of the steps:
as §1

The subject of data set [7] is MDA-MB-231. Put plainly: Antiproliferative activity against human MDA-MB-231 cells after 72 hrs by MTT assay. It counts as functional, cell-based. The settings on record: MDA-MB-231, 72 h. In short, it runs like this: as §1
Data set [8] concerns MDA-MB-231. The experiment in a line: Antiproliferative activity against human MDA-MB-231 cells after 48 hrs by MTT assay. The class given is functional, cell-based. As to conditions: MDA-MB-231, 48 h. An outline of the steps:
as §1

The results in this text go back to ChEMBL document CHEMBL3091313, “Amino acids derived benzoxazepines: design, synthesis and antitumor activity” (Bioorg Med Chem Lett, 2013).

Take `COc1ccc(C[C@H]2COc3ccccc3CN2Cc2ccc(O)cc2)cc1`: the values for the IC50 in data set [1] and in data set [2] were 10.3 µM and 13.2 µM, respectively.

For `CCC(=C(c1ccc(O)cc1)c1ccc(OCCN(C)C)cc1)c1ccccc1`, the IC50 was determined as 7.2 µM in data set [1] and 10.4 µM in data set [2].

`COc1ccc2c(c1)CN(S(=O)(=O)c1ccc(C)cc1)[C@@H](CC(C)C)CO2`: the half-maximal inhibitory concentration (IC50) in data set [1] and in data set [2] was over 20 µM each time.

For `COc1ccc2c(c1)CN(S(=O)(=O)c1ccc(C)cc1)[C@@H](Cc1c[nH]c3ccccc13)CO2`, the IC50 in data set [1] and in data set [2] was over 20 µM throughout.

On to `COc1ccc(C[C@H]2COc3ccccc3CN2Cc2ccc(OCCN3CCCCC3)cc2)cc1`, for which the IC50 in data set [1] and in data set [2] was over 20 µM each time.

As for `CCN(CC)CCOc1ccc(C[C@H]2COc3c(cccc3OC)CN2S(=O)(=O)c2ccc(C)cc2)cc1`, the IC50 in data set [1] and in data set [2] was over 20 µM in each case.

Consider `COc1ccc(C[C@H]2COc3ccccc3CN2Cc2ccc(OCCN3CCCC3)cc2)cc1`, for which the IC50 in data set [1] came to 12.5 µM; in data set [2], 15.7 µM.

In the case of `Cc1ccc(S(=O)(=O)N2Cc3ccccc3OCC2Cc2ccc(O)cc2)cc1` (stereo not drawn), the concentration for half-maximal inhibition (IC50) was determined as 30 µM in data set [3] and 10 µM in data set [4]. Besides, the selectivity ratio in data set [5] was determined as 3.

Take `COc1ccc(C[C@H]2COc3ccccc3CN2)cc1`: the IC50 in data set [1] and in data set [2] was over 20 µM each time.

For `COc1cccc2c1OC[C@H](Cc1ccc(OCCN3CCCC3)cc1)N(S(=O)(=O)c1ccc(C)cc1)C2`, the 50% inhibitory concentration (IC50) in data set [1] and in data set [2] was over 20 µM each time.

Turning to `COc1ccc(C[C@H]2COc3ccccc3CN2Cc2ccc(OCCN3CCCCCC3)cc2)cc1`, the IC50 in data set [1] and in data set [2] was over 20 µM in each case.

On to `COc1ccc(C[C@H]2COc3ccccc3CN2Cc2ccc(OCCN(C)C)cc2)cc1`, for which the IC50 in data set [1] and in data set [2] was over 20 µM throughout.

`COc1cccc2c1OC[C@H](Cc1ccc(OCCN3CCOCC3)cc1)N(S(=O)(=O)c1ccc(C)cc1)C2`: the IC50 in data set [1] and in data set [2] was over 20 µM each time.

Turning to `COc1ccc(C[C@H]2COc3ccccc3CN2C(=O)OC(C)(C)C)cc1`, the half-maximal inhibitory concentration (IC50) in data set [1] and in data set [2] was over 20 µM in each case.

Take `CCN(CC)CCOc1ccc(CN2Cc3ccccc3OC[C@@H]2Cc2ccc(OC)cc2)cc1`: the IC50 turned out to be 14.5 µM in data set [1] and 18.6 µM in data set [2].

For `COc1cccc2c1OC[C@H](Cc1ccc(OCCN3CCCCCC3)cc1)N(S(=O)(=O)c1ccc(C)cc1)C2`, the IC50 in data set [1] and in data set [2] was over 20 µM in each case.

Consider `COc1ccc2c(c1)OC[C@H](Cc1ccc(O)cc1)N(S(=O)(=O)c1ccc(C)cc1)C2`, for which the IC50 in data set [1] and in data set [2] was over 20 µM in each case.

`Cc1ccc(S(=O)(=O)N2Cc3ccccc3OC[C@@H]2Cc2ccc(OCCN3CCCCC3)cc2)cc1`: the IC50 in data set [6] worked out at 4.31 µM; in data set [1], 9.62 µM; in data set [7], 4.2 µM; in data set [2], 10.2 µM; in data set [4] it was 3.23 µM; in data set [8] it was 5.12 µM.

For `COc1cccc2c1OC[C@H](Cc1ccc(OCCN(C)C)cc1)N(S(=O)(=O)c1ccc(C)cc1)C2`, the IC50 in data set [1] and in data set [2] was over 20 µM each time.

One may read the IC50 as the concentration needed to halve the response being measured. Higher therefore signals lower potency.
